MrgX1 antagonist: antagonists of human MrgX1 receptor, primary screen, HEK293 cells, Fluo-4 calcium flux | Mas-related G-protein coupled receptor member X1 (Homo sapiens), Q96LB2 | BAM8-22 antagonism; stronger effect = lower value | B-score at 10 µM | AID 588676, 2011 | 310,000 compounds, 1.3% hits;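 active means calcium-response B-score plate-corrected more than 3 library SD below zero, starting fluorescence within 5 deviations, no agonist response on first addition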;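 further: peak minus trough fluorescence over baseline after final BAM8-22 challenge near maximal dose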
Target sequence (Q96LB2 whole entry, looked up): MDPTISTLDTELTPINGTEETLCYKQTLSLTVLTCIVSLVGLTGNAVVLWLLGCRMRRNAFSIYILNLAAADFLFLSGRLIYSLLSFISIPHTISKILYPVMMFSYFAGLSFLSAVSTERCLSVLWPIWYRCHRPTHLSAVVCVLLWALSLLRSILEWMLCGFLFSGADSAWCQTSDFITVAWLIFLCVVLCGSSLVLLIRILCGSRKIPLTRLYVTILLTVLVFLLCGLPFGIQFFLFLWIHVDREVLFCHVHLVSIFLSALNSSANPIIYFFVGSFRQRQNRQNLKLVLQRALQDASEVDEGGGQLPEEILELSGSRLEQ
RGS4 pot: RGS4 potentiators or activators, primary screen, cell-based, HEK293 M3R inducible RGS4, calcium flux; carbachol calcium flux Fluo4; stronger effect = lower value; B-score at 10 µM; 310,000 compounds, 0.92% hits; AID 463111, 2010;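 active means B-score of the integrated calcium signal more than 4 SD below the library mean, with starting fluorescence not abnormally high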;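 further: negative B-score means reduced calcium response which marks RGS4 activation or potentiation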
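test system = M3R-expressing HEK293 line, RGS4 induced by doxycycline | probe or stimulus = carbachol at ECmax as muscarinic agonist stimulus | timing = dye loading 30 min 37 °C, buffer rest 30 min RT | signal = calcium dye Fluo4 fluorescence | evaluation = B score from integrated fluorescence ratio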
MrgX1 PAM: positive allosteric modulators of MrgX1, primary screen, HEK293 cells, Fluo-4 calcium flux; B-score at 10 µM; FDSS; stronger effect = higher value; 310,000 compounds, 0.63% hits; Mas-related G-protein coupled receptor member X1 (Homo sapiens), Q96LB2;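 active means plate-corrected calcium response at least 3 library SD above typical, normal starting fluorescence, not activating the receptor alone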;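 further: compound read alongside a low EC10 to EC30 dose of BAM8-22 agonist; peak minus trough fluorescence over baseline measured at the second addition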
MrgX1 agonist: agonists of human MrgX1 receptor, primary screen, HEK293 cells, Fluo-4 calcium flux; 310,000 compounds, 0.44% hits; B-score at 10 µM; Fluo-4 calcium fluorescence, agonist mode; stronger effect = higher value; Mas-related G-protein coupled receptor member X1 (Homo sapiens), Q96LB2;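 active means calcium response B-score plate-corrected fluorescence ratio at least 3 library SD, with starting fluorescence B-score inside 5 SD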
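Test system: Stable human MrgX1 HEK293 cell line | Schedule: Overnight plating before 1 h dye loading | Read-out basis: Baseline-normalised fluorescence change ratio, B-scored | Detection: Kinetic calcium dye fluorescence, Fluo-4 NW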
RGS4 block: RGS4 inhibitors, primary screen, cell-based, HEK293 M3R inducible RGS4, calcium flux. Regulator of G-protein signaling 4 (Homo sapiens), P49798. B-score at 10 µM. Fluo-4 calcium flux; stronger effect = higher value; triggered by carbachol at its EC20. 310,000 compounds, 0.45% hits;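 active means B-score, a plate-corrected calcium signal, over three deviations above library mean, with baseline fluorescence within five deviations of library mean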;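 further: RGS4 expression induced by doxycycline in cells with stable M3 receptor; B-score is computed from the integrated fluorescence ratio over baseline after carbachol; higher B-score means a larger calcium signal and so more RGS4 inhibition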
Target sequence (P49798 whole entry, looked up): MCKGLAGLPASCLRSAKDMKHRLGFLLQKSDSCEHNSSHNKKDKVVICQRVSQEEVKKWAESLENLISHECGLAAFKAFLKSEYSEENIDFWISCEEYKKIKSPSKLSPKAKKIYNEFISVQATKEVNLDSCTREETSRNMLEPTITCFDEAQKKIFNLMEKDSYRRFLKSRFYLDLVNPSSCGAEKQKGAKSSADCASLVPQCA
Starred values were filed as active, the others as inactive. Rows were chosen to be rich in hits. Some 3.5% of all compounds tested hit in one or more screens of this group.

How did O=C(CNC(c1ccccc1)c1ccccc1)Nc1c(F)cccc1F do in these assays?
MrgX1 antagonist: inactive; RGS4 pot: inactive; MrgX1 PAM: inactive; MrgX1 agonist: inactive; RGS4 block: inactive

Results for CCOC(=O)CSc1nc2c(sc(=S)n2-c2ccccc2OC)c(=O)n1Cc1ccco1 ?
MrgX1 antagonist: inactive; RGS4 pot: inactive; MrgX1 PAM: inactive; MrgX1 agonist: 40*; RGS4 block: inactive

How did NS(=O)(=O)c1ccc(CCNC(=O)CCC2COc3ccccc3O2)cc1 (stereo unspecified) do in these assays?
MrgX1 antagonist: inactive; RGS4 pot: inactive; MrgX1 PAM: inactive; MrgX1 agonist: inactive; RGS4 block: inactive

Results for CCOC(=O)Nc1ccc2c(c1)N(C(=O)CCN(CC)CC)c1ccccc1CC2 ?
MrgX1 antagonist: inactive; RGS4 pot: inactive; MrgX1 PAM: inactive; MrgX1 agonist: inactive; RGS4 block: inactive

What do the screens show for `Cc1nn(-c2ccccc2)c2[nH]c(=O)c(CNCc3ccc4c(c3)OCO4)cc12`?
MrgX1 antagonist: inactive; RGS4 pot: inactive; MrgX1 PAM: inactive; MrgX1 agonist: inactive; RGS4 block: inactive

Results for CC(NC(=O)c1c(O)c2ccccc2[nH]c1=O)c1ccccc1 (stereo unspecified) ?
MrgX1 antagonist: inactive; RGS4 pot: inactive; MrgX1 PAM: inactive; MrgX1 agonist: inactive; RGS4 block: inactive

What do the screens show for `O=C(N/N=C/c1cc(Cl)ccc1O)c1ccncc1`?
MrgX1 antagonist: -5.1*; RGS4 pot: inactive; MrgX1 PAM: inactive; MrgX1 agonist: inactive; RGS4 block: inactive

How did CC[n+]1c(/C=C/Nc2ccccc2)sc2ccccc21 do in these assays?
MrgX1 antagonist: inactive; RGS4 pot: inactive; MrgX1 PAM: inactive; MrgX1 agonist: inactive; RGS4 block: inactive

Results for COc1ccc(-n2c(C)cc(/C=C3/SC(=S)N(C)C3=O)c2C)cc1 ?
MrgX1 antagonist: inactive; RGS4 pot: inactive; MrgX1 PAM: inactive; MrgX1 agonist: inactive; RGS4 block: inactive

Results for CCCc1cc(C(=O)Nc2ccc(C(=O)c3ccc(F)cc3)cc2)n(C)n1 ?
MrgX1 antagonist: -6.9*; RGS4 pot: inactive; MrgX1 PAM: inactive; MrgX1 agonist: inactive; RGS4 block: inactive

Results for O=S(=O)(Nc1nc2ccccc2nc1Cl)c1cccc(C(F)(F)F)c1 ?
MrgX1 antagonist: inactive; RGS4 pot: inactive; MrgX1 PAM: inactive; MrgX1 agonist: inactive; RGS4 block: inactive

What do the screens show for `CC1(C)CC2CC(C)(CN2/C=N/c2sc3c(c2C#N)CC(C)(C)NC3(C)C)C1` (stereo unspecified)?
MrgX1 antagonist: -4.5*; RGS4 pot: inactive; MrgX1 PAM: inactive; MrgX1 agonist: inactive; RGS4 block: inactive

How did CCCOc1ccc(C(C(=O)OCCN(CC)CC)c2ccccc2)cc1 (stereo unspecified) do in these assays?
MrgX1 antagonist: -4.6*; RGS4 pot: -7.4*; MrgX1 PAM: inactive; MrgX1 agonist: inactive; RGS4 block: inactive

How did CC(c1ccccc1)N1C(=O)c2ccc(C(=O)Nc3ccc(Br)cc3C(=O)O)cc2C1=O (stereo unspecified) do in these assays?
MrgX1 antagonist: -11*; RGS4 pot: inactive; MrgX1 PAM: inactive; MrgX1 agonist: inactive; RGS4 block: inactive

How did Cc1[nH]n(-c2ccccc2)c(=O)c1C(C[N+](=O)[O-])c1ccccc1Cl (stereo unspecified) do in these assays?
MrgX1 antagonist: inactive; RGS4 pot: inactive; MrgX1 PAM: inactive; MrgX1 agonist: 46*; RGS4 block: inactive

What do the screens show for `Cc1ccc(-c2ccc(SCC(=O)Nc3cc(C)on3)nn2)cc1`?
MrgX1 antagonist: inactive; RGS4 pot: inactive; MrgX1 PAM: inactive; MrgX1 agonist: inactive; RGS4 block: inactive

What do the screens show for `O=C(COC(=O)CCc1ccc(S(=O)(=O)N2CCOCC2)cc1)NCc1ccccc1`?
MrgX1 antagonist: inactive; RGS4 pot: inactive; MrgX1 PAM: 6.8*; MrgX1 agonist: inactive; RGS4 block: inactive

Results for Cc1ccc(C(=O)NCC(=O)NNC(=O)CN(C)S(=O)(=O)c2ccc(Cl)cc2)s1 ?
MrgX1 antagonist: inactive; RGS4 pot: inactive; MrgX1 PAM: inactive; MrgX1 agonist: inactive; RGS4 block: inactive

How did COc1cccc(/C=N/NC(=O)c2ccoc2C)c1 do in these assays?
MrgX1 antagonist: inactive; RGS4 pot: -8.5*; MrgX1 PAM: inactive; MrgX1 agonist: inactive; RGS4 block: inactive

What do the screens show for `CC(=O)OCC1=C(C(=O)O)N2C(=O)C(NC(=O)C(C)Cn3nc(C)c(Cl)c3C)C2SC1` (stereo unspecified)?
MrgX1 antagonist: inactive; RGS4 pot: -7.1*; MrgX1 PAM: inactive; MrgX1 agonist: inactive; RGS4 block: inactive

Results for Cc1ccc(Cl)c(NC(=O)CN2CCNC(=O)C2)c1Cl ?
MrgX1 antagonist: inactive; RGS4 pot: inactive; MrgX1 PAM: inactive; MrgX1 agonist: inactive; RGS4 block: inactive

How did Cc1cccc(-n2c(SCc3cc(=O)n4ccsc4n3)nc3ccccc32)c1 do in these assays?
MrgX1 antagonist: inactive; RGS4 pot: -7.4*; MrgX1 PAM: inactive; MrgX1 agonist: inactive; RGS4 block: inactive

How did COc1cc([N+](=O)[O-])ccc1NC(=O)Nc1cccnc1 do in these assays?
MrgX1 antagonist: inactive; RGS4 pot: inactive; MrgX1 PAM: inactive; MrgX1 agonist: inactive; RGS4 block: inactive

What do the screens show for `CC(=O)/C(=N/Nc1ccc(Br)cc1)N1CCCc2ccccc21`?
MrgX1 antagonist: inactive; RGS4 pot: -7.7*; MrgX1 PAM: inactive; MrgX1 agonist: inactive; RGS4 block: inactive

What do the screens show for `O=C(/C=C\Nc1cccc(F)c1)c1ccc2c(c1)OCO2`?
MrgX1 antagonist: -4.7*; RGS4 pot: inactive; MrgX1 PAM: inactive; MrgX1 agonist: inactive; RGS4 block: inactive

What do the screens show for `COc1cc(C(=O)COC(=O)c2cc([N+](=O)[O-])ccc2N2CCOCC2)ccc1OC(F)F`?
MrgX1 antagonist: -6.2*; RGS4 pot: inactive; MrgX1 PAM: inactive; MrgX1 agonist: inactive; RGS4 block: inactive

What do the screens show for `CCCCC1(C)OC(=O)C(=Cc2ccc(N(C)C)cc2)C(=O)O1` (stereo unspecified)?
MrgX1 antagonist: inactive; RGS4 pot: inactive; MrgX1 PAM: inactive; MrgX1 agonist: 29*; RGS4 block: inactive

What do the screens show for `Cc1ccc(C)c(S(=O)(=O)N2CCCC2CNC(=O)C(=O)NCCc2ccco2)c1` (stereo unspecified)?
MrgX1 antagonist: inactive; RGS4 pot: inactive; MrgX1 PAM: inactive; MrgX1 agonist: inactive; RGS4 block: inactive
